Here are results for eleven compounds from ChEMBL document CHEMBL6096700, “Modulation of Mitochondria-Endoplasmic Reticulum Contacts (MERCs) by Small Molecules as a New Strategy for Restoring Lipid Metabolism in an Amyotrophic Lateral Sclerosis Model” (J Med Chem, 2025).

Data set [1] can be described thus: Modulation of mitochondria-endoplasmic reticulum contacts in human HCT-116 cells expressing MERLIN by BRET assay. The format is functional, cell-based. A digest of the protocol:
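MERLIN-HCT116 BRET biosensor cells (RLuc8 donor, mVenus acceptor) seeded at 4500/well for 24 h, then treated with compound overnight. Coelenterazine h 5 μM added for 8 min in the dark, read at RT. BRET = acceptor/donor emission minus RLuc8-only background, with DMSO, RLuc8 and RLuc8-mVenus controls; plates kept if Z'>0.7.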
Background: In BRET a luciferase serves as donor, and the signal depends on an acceptor being close.

The subject of data set [2] is HCT-116. Nature of the data set: Cytotoxicity against human HCT-116 cells assessed as cell viability at 1 uM incubated for 24 hrs by MTT assay. The format is toxicity, cell-based. The settings on record: hct-116, 24 h. A digest of the protocol:
(§1)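 HCT116 cells grown in phenol red-free McCoy's 5A with 10% FBS and 1% penicillin/streptomycin. Exposed 24 h to compound at 1, 5 or 10 μM. Viability measured by MTT reduction to formazan read by absorbance, expressed as percent of untreated controls. Safety threshold >80% viability. Mean ± SEM of three independent experiments.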
(In general: Tetrazolium dyes change colour on reduction, which living cells bring about.)

Data set [3] relates to HCT-116. Nature of the data set: Induction of extracellular NBD-labeled cholesterol uptake in human HCT-116 cells at 1 uM incubated for 24 hrs followed by NBD-labeled cholesterol addition measured after 1 to 3 hrs by fluorescence based assay. In kind it is functional, cell-based. The settings on record: time 25-27 hrs. A digest of the protocol:
(§2)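 HCT116 cells seeded 24 h at 37 °C, 5% CO2, then treated with compound for 24 h. NBD-cholesterol added for 1 and 3 h. Cells washed three times with PBS, fluorescence read at 469/537 nm, compared with untreated cells. Mean ± SEM of three independent experiments.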

A short description of data set [4]: Permeability of compound incubated for 2.5 hrs by PAMPA. In kind it is ADME. A digest of the protocol: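 PAMPA-BBB: compounds in PBS/EtOH 70:30, pH 7.4, placed in a donor plate over a filter coated with porcine brain lipid in dodecane (20 mg/mL), with phosphate-buffer acceptor. Incubated 2 h 30 min at RT. Acceptor concentration read by absorbance at 2–5 wavelengths, three wells, two runs (mean ± SD). Ten reference drugs; CNS+ if Pe >4.4 × 10–6 cm s–1.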

Data set [5] relates to HCT-116. As to the kind of experiment: Cytotoxicity against human HCT-116 cells assessed as cell viability at 5 uM incubated for 24 hrs by MTT assay. The format is toxicity, cell-based. The settings on record: hct-116, 24 h. A digest of the protocol:
as §1

For data set [6], the system named is Lymphoblastoid cell. As to the kind of experiment: Induction of lipid droplet formation in patient-derived Sporadic ALS lymphoblastoid cells at 5 uM incubated for 24 hrs by TEM analysis. The format is functional, cell-based. The settings on record: Homo sapiens. A digest of the protocol:
(§3)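 Control and sporadic ALS lymphoblasts with or without compound (5 μM, 24 h) were fixed 4 h at 4 °C in 4% paraformaldehyde/2.5% glutaraldehyde in 0.1 M phosphate pH 7.3. Postfixed in osmium tetroxide/potassium ferrocyanide, acetone-dehydrated, Spurr-embedded. 60 nm sections stained with lead citrate and imaged by TEM at 80 kV.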

Data set [7] concerns Lymphoblastoid cell. As to the kind of experiment: Induction of extracellular NBD-labeled cholesterol uptake in patient-derived lymphoblastoid cells at 5 uM incubated for 24 hrs followed by NBD-labeled cholesterol addition measured after 1 hr in presence of EZE by fluorescence based assay. In kind it is functional. Particulars: Homo sapiens, time 25.0 hrs.
In data set [8] the test system is Lymphoblastoid cell. Nature of the data set: Induction of extracellular NBD-labeled cholesterol uptake in patient-derived SOD1 ALS lymphoblastoid cells at 5 uM incubated for 24 hrs followed by NBD-labeled cholesterol addition measured after 1 hr by fluorescence based assay. Particulars: Homo sapiens, time 25.0 hrs. The format is functional.
Data set [9] concerns Lymphoblastoid cell. As to the kind of experiment: Induction of extracellular NBD-labeled cholesterol uptake in patient-derived Sporadic ALS lymphoblastoid cells at 5 uM incubated for 24 hrs followed by NBD-labeled cholesterol addition measured after 1 hr in presence of […] by fluorescence based assay. The format is functional. The settings on record: Homo sapiens, time 25.0 hrs. A digest of the protocol: (§4)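 Lymphoblastoid lines from controls (C100, C112) and sporadic ALS patients (E2, E4) treated 24 h with compound at 5 μM. BLT1, SSO or EZE (10 μM) added 15 min before NBD-cholesterol, which was left for 1 h. Cells washed three times with PBS, fluorescence read at 469/537 nm. Run in triplicate; mean ± SEM.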

For data set [10], the system named is Lymphoblastoid cell. As to the kind of experiment: Modulation of mitochondria-endoplasmic reticulum contacts in patient-derived Sporadic ALS lymphoblastoid cells at 5 uM incubated for 24 hrs by Seahorse XF analysis. The format is functional, cell-based. The settings on record: Homo sapiens.
The test system of data set [11] is Lymphoblastoid cell. As to the kind of experiment: Induction of lipid droplet formation in patient-derived lymphoblastoid cells at 5 uM incubated for 24 hrs by LipidTOX Green/DAPI staining based analysis. The settings on record: Homo sapiens. The format is functional. A digest of the protocol: (§5)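 Control and sporadic ALS lymphoblastoid cells treated 24 h with compound at 5 μM or vehicle, fixed in 4% PFA, washed in PBS. Lipid droplets stained 2 h with LipidTOX Green, nuclei with DAPI. Confocal imaging and image-based quantification of >100 cells per condition; mean ± SEM.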

In data set [12] the test system is Lymphoblastoid cell. As to the kind of experiment: Induction of lipid droplet formation in patient-derived Sporadic ALS lymphoblastoid cells at 5 uM incubated for 24 hrs by LipidTOX Green/DAPI staining based analysis. The format is functional. The settings on record: Homo sapiens. A digest of the protocol: as §5
The subject of data set [13] is Lymphoblastoid cell. Nature of the data set: Induction of extracellular NBD-labeled cholesterol uptake in patient-derived lymphoblastoid cells at 5 uM incubated for 24 hrs followed by NBD-labeled cholesterol addition measured after 1 hr in presence of SSO by fluorescence based assay. In kind it is functional. The settings on record: Homo sapiens, time 25.0 hrs.
Data set [14] relates to Lymphoblastoid cell. As to the kind of experiment: Restoration of mitochondrial cristae structure in patient-derived Sporadic ALS lymphoblastoid cells at 5 uM incubated for 24 hrs by TEM analysis. In kind it is functional, cell-based. The settings on record: Homo sapiens. A digest of the protocol: as §3
The subject of data set [15] is HCT-116. As to the kind of experiment: Modulation of mitochondria-endoplasmic reticulum contacts in human HCT-116 cells at 25 uM incubated for 1 hr by TEM analysis. In kind it is functional, cell-based.
Data set [16] relates to Lymphoblastoid cell. Nature of the data set: Induction of cholesteryl ester formation in patient-derived lymphoblastoid cells at 5 uM incubated for 24 hrs by Amplex assay. In kind it is functional, cell-based. Particulars: Homo sapiens. A digest of the protocol:
(§6)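 Control and sporadic ALS lymphoblastoid cells treated 24 h with compound at 5 μM or vehicle. Lipids extracted from equal cell amounts with chloroform:methanol 2:1 (v/v). Organic phase dried, resuspended in assay buffer, and cholesteryl esters quantified with the Amplex cholesterol kit. Individual values reported.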

In data set [17] the test system is HCT-116. As to the kind of experiment: Induction of extracellular NBD-labeled cholesterol uptake in human HCT-116 cells at 5 uM incubated for 24 hrs followed by NBD-labeled cholesterol addition measured after 3 hrs by fluorescence based assay. In kind it is functional, cell-based. The settings on record: time 27.0 hrs. A digest of the protocol: as §2
Data set [18] deals with Lymphoblastoid cell. Nature of the data set: Improvement in spare respiratory capacity in patient-derived Sporadic ALS lymphoblastoid cells at 5 uM incubated for 24 hrs by Seahorse XF analysis. The format is functional, cell-based. The settings on record: Homo sapiens. A digest of the protocol:
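Control and sALS lymphoblasts plated at 200,000 cells/well on poly-L-lysine and cultured 24 h ± compound (5 μM). Then moved to bicarbonate-free DMEM with 2 mM glutamine, 5 mM glucose, 2% FBS, 1 mM pyruvate and 5 mM HEPES pH 7.4, 1 h without CO2. Seahorse Mito Stress OCR: basal, oligomycin 1 μM, FCCP 3 μM, antimycin/rotenone 2.5 μM each. Four replicates, mean ± SEM.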

The test system of data set [19] is Lymphoblastoid cell. As to the kind of experiment: Induction of extracellular NBD-labeled cholesterol uptake in patient-derived Sporadic ALS lymphoblastoid cells at 5 uM incubated for 24 hrs followed by NBD-labeled cholesterol addition measured after 1 hr in presence of EZE by fluorescence based assay. In kind it is functional. Particulars: Homo sapiens, time 25.0 hrs. A digest of the protocol:
as §4

Data set [20] has as its system Lymphoblastoid cell. Nature of the data set: Induction of cholesteryl ester formation in patient-derived Sporadic ALS lymphoblastoid cells at 5 uM incubated for 24 hrs by Amplex assay. In kind it is functional, cell-based. The settings on record: Homo sapiens. A digest of the protocol:
as §6

In data set [21] the test system is Lymphoblastoid cell. Nature of the data set: Induction of extracellular NBD-labeled cholesterol uptake in patient-derived C9orf72-mutated familial ALS lymphoblastoid cells at 5 uM incubated for 24 hrs followed by NBD-labeled cholesterol addition measured after 1 hr by fluorescence based assay. In kind it is functional. Particulars: Homo sapiens, time 25.0 hrs.

Data set [22] deals with Lymphoblastoid cell. Nature of the data set: Induction of extracellular NBD-labeled cholesterol uptake in patient-derived lymphoblastoid cells at 5 uM incubated for 24 hrs followed by NBD-labeled cholesterol addition measured after 1 hr in presence of […] by fluorescence based assay. In kind it is functional. Particulars: Homo sapiens, time 25.0 hrs.
Data set [23] deals with Lymphoblastoid cell. Nature of the data set: Induction of extracellular NBD-labeled cholesterol uptake in patient-derived Sporadic ALS lymphoblastoid cells at 5 uM incubated for 24 hrs followed by NBD-labeled cholesterol addition measured after 1 hr in presence of SSO by fluorescence based assay. The settings on record: Homo sapiens, time 25.0 hrs. The format is functional. A digest of the protocol: as §4

The test system of data set [24] is Lymphoblastoid cell. Nature of the data set: Induction of extracellular NBD-labeled cholesterol uptake in patient-derived Sporadic ALS lymphoblastoid cells at 5 uM incubated for 24 hrs followed by NBD-labeled cholesterol addition measured after 1 hr by fluorescence based assay. The format is functional. Particulars: Homo sapiens, time 25.0 hrs.

Molecules are shown by their SMILES. Calls of active or inactive are those of the source. Where a SMILES comes first, the peptide text is derived from it. The star is where a group is joined. Cbz = O=C(OCc1ccccc1)*

As for `O=C(Nc1ccc([N+](=O)[O-])cc1)c1cccc2ccccc12`, it took 21.7 µM to reach a half-maximal effect in [1] (EC50).
As to `O=C(Nc1ccc([N+](=O)[O-])cc1F)c1cc(Cl)ccc1O`, the Activity result in data set [2] is “Non-toxic”. In addition, the outcome in data set [3] was inactive. The EC50 in data set [1] stood at 5.64 µM.
As for `N#Cc1ccc(NC(=O)c2cc(Cl)ccc2O)cc1`, the permeability result in data set [4] was “Permeable”. In addition, the Activity result in [2] and in data set [5] was “Non-toxic” throughout. Further, in [3], the outcome was inactive. The compound also yielded a concentration giving a half-maximal response (EC50) in data set [1] of 9.7 µM.
Consider `O=C(Nc1ccc([N+](=O)[O-])cc1)c1cc(Cl)ccc1O`, for which the permeability result in [4] was “Permeable”. For the same compound, in [3], the outcome was inactive. Besides, the concentration giving a half-maximal response (EC50) in data set [1] was found to be 2.44 µM.
Take `O=C(Nc1ccc([N+](=O)[O-])cc1Cl)c1cccc2ccccc12`: the half-maximal effective concentration (EC50) in data set [1] is 3.34 µM.
`O=C(Nc1ccc([N+](=O)[O-])cc1Cl)c1cc(Cl)ccc1O` [NICLOSAMIDE]: in data set [2], the Activity result is “Non-toxic”. Moreover, in [3], the result was inactive. Besides, the EC50 in data set [1] was 5.68 µM.
Consider `CNC(=O)c1ccc(NC(=O)c2cc(Cl)ccc2O)cc1`, for which the 50% effective concentration (EC50) in data set [1] is 10.2 µM. In other words, the double-digit micromolar range.
On to `O=C(Nc1ccccc1)c1cc(Cl)ccc1O`, for which the outcome in data set [6], in [7], in data set [10], in [11], in data set [12] and in data set [13] was Active. Moreover, the outcome in data set [14], in [15], in [16], in [17], in data set [18] and in [19] was Active. In addition, the outcome in [20], in data set [21], in data set [23] and in [24] was Active. In addition, the permeability entry in data set [4] is “Permeable”. For the same compound, the outcome in data set [8] and in data set [3] was inactive. Also, the Activity result in [9] is “Not active; The Result Suggests That Cell Surface Hdl Scavenger Receptor B, Type 1 (Sr-B1) May Be Involved In Mechanism Of Action”; in [2], “Non-toxic”; in data set [5] it was “Non-toxic”; in data set [22] it was “Not active; The Result Suggests That Cell Surface Hdl Scavenger Receptor B, Type 1 (Sr-B1) May Be Involved In Mechanism Of Action”.
Regarding `O=C(Nc1cccc([N+](=O)[O-])c1)c1cc(Cl)ccc1O`, the permeability result in [4] is reported as “Permeable”. For the same compound, the Activity entry in data set [2] and in data set [5] was “Non-toxic” each time. For the same compound, the outcome in data set [3] was inactive. Moreover, the EC50 in data set [1] was determined as 8.32 µM.
`CC(C)C[C@@H](C=O)NC(=O)[C@H](CC(C)C)NC(=O)[C@H](CC(C)C)NC(=O)OCc1ccccc1` [MG-132] (Cbz-Leu-Leu-Leu-aldehyde) gave a concentration giving a half-maximal response (EC50) in [1] of 13.7 µM. That is a double-digit micromolar value.
`O=C(Nc1ccc(F)cc1)c1cc(Cl)ccc1O` yielded a concentration giving a half-maximal response (EC50) in [1] of 20.2 µM.

One may read the EC50 as the concentration needed to bring the measured effect to its halfway point. Low values mean a more potent agent, high ones a less potent agent.
